# In ChEMBL document CHEMBL5247591, “Single-digit nanomolar inhibitors lock the aromatase active site via a dualsteric targeting strategy” (Eur J Med Chem, 2022):
# Activity calls are given as the source filed them. The rule behind the calls is not given here.
# What was measured:
# Aromatase [1] = target: T1, Aromatase (Homo sapiens, UniProt P11511); assay: Inhibition of human placental microsome aromatase using androstenedione as substrate assessed as reduction in 3H2O formation preincubated for 5 mins in presence of NADPH followed by microsomal protein addition and measured after 3 hrs; assay type: microsomes, Placenta
# T1 sequence (P11511 whole entry): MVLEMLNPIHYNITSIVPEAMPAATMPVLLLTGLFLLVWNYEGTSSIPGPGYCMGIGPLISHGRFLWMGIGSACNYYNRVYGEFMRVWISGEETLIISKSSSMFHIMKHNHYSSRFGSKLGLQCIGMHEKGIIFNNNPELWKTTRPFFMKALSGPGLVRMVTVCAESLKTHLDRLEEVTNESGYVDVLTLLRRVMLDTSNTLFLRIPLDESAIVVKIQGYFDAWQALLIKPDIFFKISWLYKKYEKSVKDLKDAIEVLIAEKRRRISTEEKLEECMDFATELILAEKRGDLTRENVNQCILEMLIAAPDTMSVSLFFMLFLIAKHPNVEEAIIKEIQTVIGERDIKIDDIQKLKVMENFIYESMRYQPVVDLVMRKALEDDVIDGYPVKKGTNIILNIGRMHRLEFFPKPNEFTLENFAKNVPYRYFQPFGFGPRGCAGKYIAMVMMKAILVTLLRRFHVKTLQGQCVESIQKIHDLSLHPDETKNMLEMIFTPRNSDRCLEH
# MCF7 = assay: Antiproliferative activity against estrogen positive human MCF7 cells assessed as inhibition of cell growth upto 50 uM incubated for 72 hrs by cell counting analysis; assay type: functional, cell-based
# Summary of the method: (§1)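 Cells seeded in duplicate (50.000 cells/well for MCF-7 and MDA-MB-231, 90.000 cells/well for MCF-10A). 24 h later exposed 72 h to 50-0.1 μM compound, with or without 1 μM testosterone; medium and treatments replaced at 48 h. Cells harvested with trypsin and counted with a cell counter. Three experiments.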
# MCF-10A = assay: Cytotoxicity against human MCF-10A cells assessed as inhibition of cell growth upto 50 uM incubated for 72 hrs by cell counting analysis; assay type: toxicity, cell-based; summary of the method: as §1
# MDA-MB-231 = assay: Antiproliferative activity against estrogen negative human MDA-MB-231 cells assessed as inhibition of cell growth upto 50 uM incubated for 72 hrs by cell counting analysis; assay type: functional, cell-based; summary of the method: as §1
# Aromatase [2] = target: T1, Aromatase; assay: Inhibition of recombinant human aromatase preincubated for 10 mins followed by substrate and beta-NADP+ addition and measured for 60 mins by fluorescence based assay
# Summary of the method: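 Recombinant human aromatase with NADPH-generating system in aromatase assay buffer. Compounds tested at 1000, 100, 10, 1 and 0.1 nM, DMSO final ≤0,25% (v/v). Preincubated 37°C for 10 min, then fluorogenic substrate/β-NADP+ added. Fluorescence read at 488/527 nm for 60 min.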
IC50 (Aromatase [1]) [nM],IC50 (Aromatase [2]) [nM],Compound,inhibition (MCF7),Activity (MCF-10A),inhibition (MDA-MB-231)
238,–,COc1ccc(C(=O)c2ccc(Cn3ccnc3)cc2)cc1,–,–,–
–,13,COc1ccc(C(=O)c2cccc(Cn3ccnc3)c2)cc1,inactive,Non-Toxic,inactive
–,1420,CCC#CCOc1ccc(C(=O)c2ccc(Cn3ccnc3)cc2)cc1,inactive,Non-Toxic,inactive
–,42,CCCCCOc1ccc(C(=O)c2cccc(Cn3ccnc3)c2)cc1,inactive,Non-Toxic,inactive
2530,–,O=C(c1ccc(Cn2ccnc2)cc1)c1ccc(-c2ccccc2)cc1,–,–,–
–,9,CCC#CCOc1ccc(C(=O)c2cccc(Cn3ccnc3)c2)cc1,inactive,Non-Toxic,inactive
1100,–,O=C(c1ccc(O)cc1)c1ccc(Cn2ccnc2)cc1,–,–,–
–,374,CCCOc1ccc(C(=O)c2ccc(Cn3ccnc3)cc2)cc1,inactive,Non-Toxic,inactive
–,210,C#CCOc1ccc(C(=O)c2ccc(Cn3ccnc3)cc2)cc1,inactive,Non-Toxic,inactive
–,13,O=C(c1ccc(O)cc1)c1cccc(Cn2ccnc2)c1,inactive,Non-Toxic,inactive
–,2,CCCOc1ccc(C(=O)c2cccc(Cn3ccnc3)c2)cc1,inactive,Non-Toxic,inactive
–,650,C#CCOc1ccc(C(=O)c2cccc(Cn3ccnc3)c2)cc1,inactive,Non-Toxic,inactive
–,1300,CCCCCOc1ccc(C(=O)c2ccc(Cn3ccnc3)cc2)cc1,inactive,Non-Toxic,inactive
